Test [1] deals with Klebsiella pneumoniae. Kind of test: Antibacterial activity against polymyxin-resistant Klebsiella pneumoniae UAMS-KPPR1 after 18 to 20 hrs by broth microdilution method. It is filed as functional.
For test [2], the system named is Escherichia coli. Kind of test: Antibacterial activity against polymyxin-resistant Escherichia coli UAMS-ECPR1 after 18 to 20 hrs by broth microdilution method. It counts as functional. In short, it runs like this:
(§1)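 Broth microdilution in tryptic soy broth: 2-fold dilutions mixed 1:1 with ~1.5 × 10^5 CFU/mL bacterial suspension in TSB, final 0.5–32 μg/mL, 37 °C for 18–20 h. MIC = lowest concentration with no visible growth. At least three independent experiments, one replicate each.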
For orientation: Broth dilution looks for growth in wells or tubes with falling amounts of substance.

The subject of test [3] is Klebsiella pneumoniae. Kind of test: Antibacterial activity against polymyxin-resistant Klebsiella pneumoniae UAMS-KPPR3 after 18 to 20 hrs by broth microdilution method. It is filed as functional.
Test [4] has as its system Escherichia coli. The experiment in a line: Antibacterial activity against polymyxin-resistant Escherichia coli AR 0494 expressing mcr1 after 18 to 20 hrs by broth microdilution method. It is filed as functional. In outline: as §1
For test [5], the system named is Escherichia coli. Kind of test: Antibacterial activity against polymyxin-resistant Escherichia coli UAMS-ECPR2 after 18 to 20 hrs by broth microdilution method. It counts as functional. In short, it runs like this:
as §1

In test [6] the test system is Klebsiella pneumoniae. Kind of test: Potentiation of erythromycin-mediated antibacterial activity against Klebsiella pneumoniae ATCC 13883 assessed as decrease in erythromycin MIC at 4 ug/ml by checkerboard method relative to control. It counts as functional.
The test system of test [7] is Klebsiella pneumoniae. The experiment in a line: Antibacterial activity against Klebsiella pneumoniae ATCC 13883 after 18 to 20 hrs by broth microdilution method. It is filed as functional.
In test [8] the test system is Klebsiella pneumoniae. The experiment in a line: Potentiation of vancomycin-mediated antibacterial activity against Klebsiella pneumoniae ATCC 13883 assessed as decrease in vancomycin MIC at 4 ug/ml by checkerboard method relative to control. It counts as functional.
For test [9], the system named is Acinetobacter baumannii. The experiment in a line: Potentiation of erythromycin-mediated antibacterial activity against Acinetobacter baumannii ATCC 19606 assessed as decrease in erythromycin MIC at 4 ug/ml by checkerboard method relative to control. It is filed as functional, ATCC 19606 = CIP 70.34 = JCM 6841.
Test [10] relates to Klebsiella pneumoniae. The experiment in a line: Potentiation of clarithromycin-mediated antibacterial activity against Klebsiella pneumoniae ATCC 13883 assessed as decrease in clarithromycin MIC at 4 ug/ml by checkerboard method relative to control. It is filed as functional.
For test [11], the system named is Acinetobacter baumannii. The experiment in a line: Potentiation of clarithromycin-mediated antibacterial activity against Acinetobacter baumannii ATCC 19606 assessed as decrease in clarithromycin MIC at 4 ug/ml by checkerboard method relative to control. It counts as functional, ATCC 19606 = CIP 70.34 = JCM 6841.
For test [12], the system named is Escherichia coli. Kind of test: Antibacterial activity against Escherichia coli ATCC 25922 in presence of 100% serum measured immediately post compound addition in serum by broth microdilution method. It counts as functional. In short, it runs like this: (§2)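 Serum stability: compound added to 100% human serum at final 64 μg/mL, held at 37 °C, sampled at 0, 6, 12 and 24 h. […] Residual activity compared with untreated control.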

Test [13] relates to Klebsiella pneumoniae. Kind of test: Potentiation of rifampicin-mediated antibacterial activity against Klebsiella pneumoniae ATCC 13883 assessed as decrease in rifampicin MIC at 2 ug/ml by checkerboard method relative to control. It is filed as functional.
Test [14] has as its system Acinetobacter baumannii. The experiment in a line: Potentiation of vancomycin-mediated antibacterial activity against Acinetobacter baumannii ATCC 19606 assessed as decrease in vancomycin MIC at 4 ug/ml by checkerboard method relative to control. It is filed as functional, ATCC 19606 = CIP 70.34 = JCM 6841.
Test [15] concerns Escherichia coli. Kind of test: Antibacterial activity against Escherichia coli ATCC 25922 in presence of 100% serum after 24 hrs by broth microdilution method. It is filed as functional. The conditions noted are these: ATCC 25922, 24 h. In short, it runs like this:
as §2

For test [16], the system named is Staphylococcus aureus. Kind of test: Antibacterial activity against methicillin-resistant Staphylococcus aureus ATCC 43300 after 18 to 20 hrs by broth microdilution method. It is filed as functional. In outline: as §1
The subject of test [17] is Pseudomonas aeruginosa. Kind of test: Antibacterial activity against Pseudomonas aeruginosa ATCC 27853 after 18 to 20 hrs by broth microdilution method. It counts as functional. In outline: (§3)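 Broth microdilution in tryptic soy broth: 2-fold dilutions mixed 1:1 with ~1.5 × 10^5 CFU/mL inoculum, final 0.5–32 μg/mL; 37 °C, 18–20 h. MIC taken as lowest concentration giving no visible growth. At least three independent experiments, one replicate each.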

Test [18] has as its system Escherichia coli. The experiment in a line: Antibacterial activity against Escherichia coli ATCC 25922 after 18 to 20 hrs by broth microdilution method. It counts as functional. In short, it runs like this: as §3
Test [19] deals with Pseudomonas aeruginosa. The experiment in a line: Bactericidal activity against Pseudomonas aeruginosa ATCC 27853 after 60 mins in presence of LPS. It is filed as functional. In outline: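 P. aeruginosa at ~10^6 CFU/mL in TSB with E. coli O111:B4 LPS (final 10, 25, 50 or 100 μg/mL), then compound at final 16 μg/mL. Incubated 37 °C, 200 rpm, 60 min; survivors counted on TSA. Three independent experiments, one replicate each.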

A further test deals with Enterococcus faecium. Kind of test: Antibacterial activity against Enterococcus faecium ATCC 19434 after 18 to 20 hrs by broth microdilution method. It is filed as functional. In outline: as §3
The test system of test [20] is Escherichia coli. Kind of test: Antibacterial activity against Escherichia coli ATCC 25922 after 18 to 20 hrs in presence of 95% serum by broth microdilution method. It is filed as functional. In short, it runs like this:
(§4)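 Same microdilution with human serum as medium: compound 2-fold diluted in 100% serum, mixed 1:1 with 90% serum holding ~1.5 × 10^5 CFU/mL, giving 95% serum and final 0.5–64 μg/mL. MIC read as no visible growth after incubation as for the broth test.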

Test [21] concerns Klebsiella pneumoniae. Kind of test: Potentiation of ampicillin-mediated antibacterial activity against Klebsiella pneumoniae ATCC 13883 assessed as decrease in ampicillin MIC at 4 ug/ml by checkerboard method relative to control. It is filed as functional.
Test [22] concerns Acinetobacter baumannii. Kind of test: Antibacterial activity against Acinetobacter baumannii ATCC 19606 after 18 to 20 hrs by broth microdilution method. It is filed as functional. The following applies: ATCC 19606 = CIP 70.34 = JCM 6841.
Test [23] concerns Escherichia coli. The experiment in a line: Antibacterial activity against Escherichia coli ATCC 25922 in presence of 100% serum after 6 hrs by broth microdilution method. It counts as functional. The following applies: ATCC 25922, 6 h. In outline:
as §2

In test [24] the test system is Acinetobacter baumannii. Kind of test: Potentiation of ampicillin-mediated antibacterial activity against Acinetobacter baumannii ATCC 19606 assessed as decrease in ampicillin MIC at 4 ug/ml by checkerboard method relative to control. It counts as functional, ATCC 19606 = CIP 70.34 = JCM 6841.
Test [25] concerns Acinetobacter baumannii. The experiment in a line: Potentiation of rifampicin-mediated antibacterial activity against Acinetobacter baumannii ATCC 19606 assessed as rifampicin MIC at 2 ug/ml by checkerboard method (reference value: 16 ug/ml). It counts as functional. The following applies: ATCC 19606 = CIP 70.34 = JCM 6841.
The subject of test [26] is Staphylococcus aureus. Kind of test: Antibacterial activity against Staphylococcus aureus ATCC 29213 after 18 to 20 hrs in presence of 95% serum by broth microdilution method. It is filed as functional. In short, it runs like this: as §4
Test [27] has as its system Klebsiella pneumoniae. Kind of test: Potentiation of rifampicin-mediated antibacterial activity against Klebsiella pneumoniae ATCC 13883 assessed as rifampicin MIC at 2 ug/ml by checkerboard method (reference value: 16 ug/ml). It counts as functional.
In test [28] the test system is Escherichia coli. Kind of test: Antibacterial activity against Escherichia coli ATCC 25922 in presence of 100% serum after 12 hrs by broth microdilution method. The following applies: ATCC 25922, 12 h. It is filed as functional. In outline:
as §2

Test [29] deals with Pseudomonas aeruginosa. Kind of test: Bactericidal activity against Pseudomonas aeruginosa ATCC 27853. It counts as functional. The conditions noted are these: read-out: MBC99.9. In short, it runs like this:
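MBC from MIC plates at end point: 50 μL from each well with no visible growth plated on tryptic soy agar and counted. MBC taken as lowest concentration giving ≥99.9% fall in viable count relative to initial inoculum. Three independent experiments, one replicate each.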

Test [30] has as its system Staphylococcus aureus. The experiment in a line: Antibacterial activity against Staphylococcus aureus ATCC 29213 after 18 to 20 hrs by broth microdilution method. It is filed as functional. In short, it runs like this:
as §3

Test [31] concerns Acinetobacter baumannii. Kind of test: Potentiation of rifampicin-mediated antibacterial activity against Acinetobacter baumannii ATCC 19606 assessed as decrease in rifampicin MIC at 4 ug/ml by checkerboard method relative to control. It is filed as functional, ATCC 19606 = CIP 70.34 = JCM 6841.

≈ marks a conversion by molar mass, not a printed value. Calls of active or inactive are those of the source. No cut-off for these calls is given here. Non-standard residues stand in square brackets, D forms with d. Residues, ends and D or L forms follow the SMILES beside them. *: point of attachment. Octanoyl = CCCCCCCC(=O)*; Dab = NCC[C@H](N)C(=O)O

A word on the MIC: it is the least concentration at which growth counts as inhibited. Turning to POLYMYXIN B, the MIC in the test on Klebsiella pneumoniae [1] is above 32 µg/mL; against Escherichia coli [2] it was 32 µg/mL; in the test with Klebsiella pneumoniae [3] it was above 32 µg/mL; against Escherichia coli [4], 2 to 8 µg/mL; in the test on Escherichia coli [5], 32 µg/mL.
As for `CCCCCCCC(=O)N[C@@H](CCN)C(=O)N[C@H](C(=O)N[C@@H](CCN)C(=O)N[C@H](Cc1ccccc1)C(=O)N[C@@H](CC(C)C)C(=O)N[C@@H](CCN)C(=O)N[C@@H](C(=O)N[C@@H](CC(C)C)C(=O)N[C@@H](CCN)C(N)=O)C(C)C)[C@@H](C)CC` (Octanoyl-[Dab]I[Dab][dF]L[Dab][dV]L[Dab]-NH2), the “fold change (FC)” value in the test on Klebsiella pneumoniae [6] is 512; with Klebsiella pneumoniae [8], 2; in the test with Acinetobacter baumannii [9] it was 128 - 256; with Klebsiella pneumoniae [10], 2048; in the test on Acinetobacter baumannii [11] it was 4096 - 8192; in the test with Klebsiella pneumoniae [13], “>=8192”. In addition, the “fold change (FC)” value with Acinetobacter baumannii [14] is given as 64 - 128; with Klebsiella pneumoniae [21], 1; in the test on Acinetobacter baumannii [24] it was 16 - 32; in the test with Acinetobacter baumannii [31], 8192. In addition, the MIC against Klebsiella pneumoniae [7] was above 32 µg/mL; with Escherichia coli [12] it was 1 to 2 µg/mL; in the test with Escherichia coli [15], 2 µg/mL; in the test on Staphylococcus aureus [16] it was 32 µg/mL (≈ 28.3 µM); with Pseudomonas aeruginosa [17], 2 to 4 µg/mL (≈ 1.77 to 3.54 µM); against Escherichia coli [18], 4 to 16 µg/mL (≈ 3.54 to 14.2 µM). Further, the MIC in the test on Enterococcus faecium is 32 µg/mL (≈ 28.3 µM); in the test with Escherichia coli [20], 2 to 4 µg/mL; with Acinetobacter baumannii [22], at least 32 µg/mL; in the test on Escherichia coli [23] it was 2 µg/mL; in the test with Acinetobacter baumannii [25] it was 0.0019 µg/mL; with Staphylococcus aureus [26], 16 µg/mL. Also, the values for the MIC in the test with Klebsiella pneumoniae [27], with Escherichia coli [28] and in the test on Staphylococcus aureus [30] were 0.0019 to 0.0039 µg/mL, 1 to 2 µg/mL and above 32 µg/mL, respectively. Besides, the outcome in the test on Pseudomonas aeruginosa [19] was inactive. Further, in the test with Pseudomonas aeruginosa [29], the MBC was found to be 16 µg/mL (≈ 14.2 µM).
